Reference: ChEMBL document CHEMBL1126276, “Synthesis and antimalarial properties of 1-imino derivatives of 7-chloro-3-substituted-3,4-dihydro-1,9(2H,10H)-acridinediones and related structures” (J Med Chem, 1992)

Columns and labels:
Plasmodium berghei [1] = experiment: Antimalarial activity was measured against mice (Mus musculus) infected with Plasmodium berghei by subcutaneous administration of 160 mg/kg dose; format: organism-based; design: dose 160 mg/kg, route subcutaneous; conditions: in vivo, sc
Outline: (§1)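 […] in mice infected with a normal drug-sensitive P. berghei strain. Compound dissolved or suspended in sesame or peanut oil, given as a single subcutaneous dose 72 h postinfection.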

Plasmodium berghei [2] = experiment: Antimalarial activity was measured against mice (Mus musculus) infected with Plasmodium berghei by subcutaneous administration of 20 mg/kg dose; format: organism-based; design: dose 20 mg/kg, route subcutaneous; conditions: in vivo, sc; outline: as §1
Plasmodium berghei [3] = experiment: Antimalarial activity was measured against mice (Mus musculus) infected with Plasmodium berghei by subcutaneous administration of 40 mg/kg dose; format: organism-based; design: dose 40 mg/kg, route subcutaneous; conditions: in vivo, sc; outline: as §1
Plasmodium berghei [4] = experiment: Antimalarial activity was measured against mice (Mus musculus) infected with Plasmodium berghei by subcutaneous administration of 640 mg/kg dose; format: organism-based; design: dose 640 mg/kg, route subcutaneous; conditions: in vivo, sc; outline: as §1
Plasmodium berghei [5] = experiment: Antimalarial activity was measured against mice (Mus musculus) infected with Plasmodium berghei by subcutaneous administration of 80 mg/kg dose; format: organism-based; design: dose 80 mg/kg, route subcutaneous; conditions: in vivo, sc; outline: as §1
Plasmodium berghei [6] = experiment: Antimalarial activity in Plasmodium berghei infected mice (Mus musculus) after 320 mg/kg subcutaneous dose; format: functional; outline: as §1
Plasmodium berghei [7] = experiment: Antimalarial activity Plasmodium berghei infected mice (Mus musculus) after 640 mg/kg subcutaneous dose; format: functional; outline: as §1
Plasmodium berghei [8] = experiment: (§2) Antimalarial activity in Plasmodium berghei infected mice (Mus musculus) after 80 mg/kg subcutaneous dose; format: functional; outline: as §1
Plasmodium berghei [9] = experiment: (§3) Antimalarial activity in Plasmodium berghei infected mice (Mus musculus) after 10 mg/kg subcutaneous dose; format: functional
Outline: (§4)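 Normal drug-sensitive P. berghei strain in mice. Compound dissolved or suspended in sesame or peanut oil, given parenterally as a single subcutaneous dose 72 h postinfection.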

Plasmodium berghei [10] = experiment: Antimalarial activity in Plasmodium berghei infected mice (Mus musculus) after subcutaneous 160 mg/kg dose; format: functional; outline: as §4
Plasmodium berghei [11] = experiment: (§5) Antimalarial activity in Plasmodium berghei infected mice (Mus musculus) after 20 mg/kg subcutaneous dose; format: functional; outline: as §4
Plasmodium berghei [12] = experiment: Antimalarial activity in Plasmodium berghei infected mice (Mus musculus) after subcutaneous 320 mg/kg dose; format: functional; outline: as §4
Plasmodium berghei [13] = experiment: (§6) Antimalarial activity in Plasmodium berghei infected mice (Mus musculus) after 40 mg/kg subcutaneous dose; format: functional; outline: as §4
Plasmodium berghei [14] = experiment: Antimalarial activity in Plasmodium berghei infected mice (Mus musculus) after subcutaneous 640 mg/kg dose; format: functional; outline: as §4
Plasmodium berghei [15] = experiment: as §2; format: functional; outline: as §4; remark: listed apart in the source
Plasmodium berghei [16] = experiment: as §5; format: functional; outline: as §1; remark: listed apart in the source
Plasmodium berghei [17] = experiment: as §6; format: functional; outline: as §1; remark: listed apart in the source
Plasmodium berghei [18] = experiment: Antimalarial activity was measured against mice (Mus musculus) infected with Plasmodium berghei by subcutaneous administration of 320 mg/kg dose; format: organism-based; design: dose 320 mg/kg, route subcutaneous; conditions: in vivo, sc; outline: as §1
Plasmodium berghei [19] = experiment: as §3; format: functional; outline: as §1; remark: listed apart in the source
Plasmodium berghei [20] = experiment: (§7) Antimalarial activity in Plasmodium berghei infected mice (Mus musculus) after 5 mg/kg subcutaneous dose; format: functional; outline: as §1
Plasmodium berghei [21] = experiment: as §7; format: functional; outline: as §4; remark: listed apart in the source
Plasmodium berghei [22] = experiment: Antimalarial activity in Plasmodium berghei infected mice (Mus musculus) after 640 mg/kg subcutaneous dose; format: functional; outline: as §1
Plasmodium berghei [23] = experiment: Antimalarial activity in Plasmodium berghei infected mice (Mus musculus) after 160 mg/kg subcutaneous dose; format: functional; outline: as §1

CCCC/N=C1\CC(c2ccc(Cl)c(Cl)c2)Cc2nc3ccc(Cl)cc3c(O)c21 (configuration not stated)
No. of toxic deaths (Plasmodium berghei [1]): 5
No. of toxic deaths (Plasmodium berghei [2]): 5
No. of toxic deaths (Plasmodium berghei [3]): 4
No. of toxic deaths (Plasmodium berghei [4]): 1
No. of toxic deaths (Plasmodium berghei [5]): 3
Delta mean survival time (Plasmodium berghei [6]): 1.2
Delta mean survival time (Plasmodium berghei [7]): 2.5
Delta mean survival time (Plasmodium berghei [8]): 1.5

OCCN(CCO)CCC/N=C1\CC(c2ccc(Cl)cc2Cl)Cc2nc3ccc(Cl)cc3c(O)c21 (configuration not stated)
No. of cured mice (Plasmodium berghei [9]): 1
No. of cured mice (Plasmodium berghei [10]): 5
No. of cured mice (Plasmodium berghei [11]): 4
No. of cured mice (Plasmodium berghei [12]): 5
No. of cured mice (Plasmodium berghei [13]): 4
No. of cured mice (Plasmodium berghei [14]): 5
No. of cured mice (Plasmodium berghei [15]): 5
Delta mean survival time (Plasmodium berghei [16]): 10.9
Delta mean survival time (Plasmodium berghei [17]): 10.9

CCN(CC)CCCC/N=C1\CC(c2ccc(Cl)cc2Cl)Cc2nc3ccc(Cl)cc3c(O)c21 (configuration not stated)
No. of cured mice (Plasmodium berghei [9]): 2
No. of cured mice (Plasmodium berghei [10]): 5
No. of cured mice (Plasmodium berghei [11]): 5
No. of cured mice (Plasmodium berghei [12]): 5
No. of cured mice (Plasmodium berghei [13]): 5
No. of cured mice (Plasmodium berghei [14]): 5
No. of cured mice (Plasmodium berghei [15]): 5

C=CCNCC/N=C1\CC(c2ccc(C(F)(F)F)cc2)Cc2c1c(=O)c1cc(Cl)ccc1n2O (configuration not stated)
No. of toxic deaths (Plasmodium berghei [18]): 5
No. of toxic deaths (Plasmodium berghei [4]): 5
No. of toxic deaths (Plasmodium berghei [5]): 3
No. of cured mice (Plasmodium berghei [10]): 5
No. of cured mice (Plasmodium berghei [13]): 2
No. of cured mice (Plasmodium berghei [15]): 1
Delta mean survival time (Plasmodium berghei [16]): 7.8
Delta mean survival time (Plasmodium berghei [17]): 8.4

CCN(CC)CCCC(C)/N=C1\CC(c2ccc(C(F)(F)F)cc2)Cc2nc3ccc(Cl)cc3c(O)c21 (configuration not stated)
No. of toxic deaths (Plasmodium berghei [18]): 2
No. of toxic deaths (Plasmodium berghei [5]): 1
No. of cured mice (Plasmodium berghei [10]): 5
No. of cured mice (Plasmodium berghei [11]): 3
No. of cured mice (Plasmodium berghei [12]): 3
No. of cured mice (Plasmodium berghei [13]): 5
No. of cured mice (Plasmodium berghei [14]): 2
No. of cured mice (Plasmodium berghei [15]): 4
Delta mean survival time (Plasmodium berghei [16]): 10.8
Delta mean survival time (Plasmodium berghei [7]): 3.3

CN(C)CCC/N=C1\CC(c2ccc(Cl)cc2Cl)Cc2nc3ccc(Cl)cc3c(O)c21 (configuration not stated)
No. of cured mice (Plasmodium berghei [9]): 3
No. of cured mice (Plasmodium berghei [10]): 5
No. of cured mice (Plasmodium berghei [11]): 5
No. of cured mice (Plasmodium berghei [12]): 5
No. of cured mice (Plasmodium berghei [13]): 5
No. of cured mice (Plasmodium berghei [14]): 5
No. of cured mice (Plasmodium berghei [15]): 5
Delta mean survival time (Plasmodium berghei [19]): 13.6
Delta mean survival time (Plasmodium berghei [20]): 7.4
No. of cured mice (Plasmodium berghei [21]): 1

O=C1CC(c2ccc(C(F)(F)F)cc2)Cc2c1c(=O)c1cc(Cl)c(F)cc1n2O (configuration not stated)
No. of toxic deaths (Plasmodium berghei [1]): 5
No. of toxic deaths (Plasmodium berghei [18]): 5
No. of toxic deaths (Plasmodium berghei [3]): 5
No. of toxic deaths (Plasmodium berghei [4]): 5
No. of toxic deaths (Plasmodium berghei [5]): 5
Delta mean survival time (Plasmodium berghei [16]): 9

CCN(CC)CCC/N=C1\CC(c2ccc(C(F)(F)F)cc2)Cc2c1c(=O)c1cc(Cl)ccc1n2O (configuration not stated)
No. of toxic deaths (Plasmodium berghei [1]): 3
No. of toxic deaths (Plasmodium berghei [18]): 3
No. of toxic deaths (Plasmodium berghei [4]): 5
No. of toxic deaths (Plasmodium berghei [5]): 3
No. of cured mice (Plasmodium berghei [10]): 2
No. of cured mice (Plasmodium berghei [11]): 2
No. of cured mice (Plasmodium berghei [12]): 2
No. of cured mice (Plasmodium berghei [13]): 3
No. of cured mice (Plasmodium berghei [15]): 2
Delta mean survival time (Plasmodium berghei [16]): 10.1
Delta mean survival time (Plasmodium berghei [17]): 16.8

Oc1c2c(nc3ccc(Cl)cc13)CC(c1ccc(Cl)cc1Cl)C/C2=N\CCCN1CCCC1 (configuration not stated)
No. of cured mice (Plasmodium berghei [9]): 1
No. of cured mice (Plasmodium berghei [10]): 5
No. of cured mice (Plasmodium berghei [11]): 4
No. of cured mice (Plasmodium berghei [12]): 5
No. of cured mice (Plasmodium berghei [13]): 5
No. of cured mice (Plasmodium berghei [14]): 5
No. of cured mice (Plasmodium berghei [15]): 5
Delta mean survival time (Plasmodium berghei [16]): 22.9

CN(C)CCC/N=C1\CC(c2ccc(Cl)cc2Cl)Cc2nc3c(Cl)cccc3c(O)c21 (configuration not stated)
No. of toxic deaths (Plasmodium berghei [1]): 5
No. of toxic deaths (Plasmodium berghei [18]): 5
No. of toxic deaths (Plasmodium berghei [3]): 1
No. of toxic deaths (Plasmodium berghei [4]): 5
No. of toxic deaths (Plasmodium berghei [5]): 4
Delta mean survival time (Plasmodium berghei [16]): 0
Delta mean survival time (Plasmodium berghei [17]): 0.5

CN(C)CCC/N=C1\CC(c2ccc(C(F)(F)F)cc2)Cc2nc3cc(Cl)ccc3c(O)c21 (configuration not stated)
No. of toxic deaths (Plasmodium berghei [1]): 5
No. of toxic deaths (Plasmodium berghei [18]): 5
No. of toxic deaths (Plasmodium berghei [3]): 3
No. of toxic deaths (Plasmodium berghei [4]): 5
No. of toxic deaths (Plasmodium berghei [5]): 3
Delta mean survival time (Plasmodium berghei [16]): 2.1
Delta mean survival time (Plasmodium berghei [8]): 6.4
Delta mean survival time (Plasmodium berghei [17]): 5.4

CN(C)CCC/N=C1\CC(c2ccc(C(F)(F)F)cc2)Cc2nc3ccccc3c(O)c21 (configuration not stated)
No. of toxic deaths (Plasmodium berghei [1]): 5
No. of toxic deaths (Plasmodium berghei [2]): 1
No. of toxic deaths (Plasmodium berghei [3]): 5
No. of toxic deaths (Plasmodium berghei [4]): 5
Delta mean survival time (Plasmodium berghei [16]): 5.3

CN(C)CCC/N=C1\CC(c2ccc(Cl)cc2Cl)Cc2nc3cc(Cl)ccc3c(O)c21 (configuration not stated)
No. of toxic deaths (Plasmodium berghei [22]): 2
No. of cured mice (Plasmodium berghei [10]): 4
No. of cured mice (Plasmodium berghei [12]): 5
No. of cured mice (Plasmodium berghei [13]): 1
No. of cured mice (Plasmodium berghei [14]): 3
Delta mean survival time (Plasmodium berghei [23]): 13.8
Delta mean survival time (Plasmodium berghei [16]): 2.8
Delta mean survival time (Plasmodium berghei [8]): 12
Delta mean survival time (Plasmodium berghei [17]): 6.3

CCN(CC)CC/N=C1\CC(c2ccc(Cl)cc2Cl)Cc2nc3ccc(Cl)cc3c(O)c21 (configuration not stated)
No. of cured mice (Plasmodium berghei [9]): 5
No. of cured mice (Plasmodium berghei [10]): 5
No. of cured mice (Plasmodium berghei [11]): 5
No. of cured mice (Plasmodium berghei [12]): 5
No. of cured mice (Plasmodium berghei [13]): 5
No. of cured mice (Plasmodium berghei [14]): 5
No. of cured mice (Plasmodium berghei [15]): 5

O=C1CC(c2ccc(Cl)cc2Cl)Cc2nc3c(Cl)cccc3c(O)c21 (configuration not stated)
No. of toxic deaths (Plasmodium berghei [1]): 2
No. of toxic deaths (Plasmodium berghei [2]): 1
No. of toxic deaths (Plasmodium berghei [18]): 2
No. of toxic deaths (Plasmodium berghei [3]): 1
No. of toxic deaths (Plasmodium berghei [4]): 4
No. of toxic deaths (Plasmodium berghei [5]): 1
Delta mean survival time (Plasmodium berghei [23]): 1.3
Delta mean survival time (Plasmodium berghei [16]): 0.3
Delta mean survival time (Plasmodium berghei [6]): 4
Delta mean survival time (Plasmodium berghei [7]): 2
Delta mean survival time (Plasmodium berghei [8]): 5.3
Delta mean survival time (Plasmodium berghei [17]): 1.3

CCCCNC(CC)C/N=C1\CC(c2ccc(Cl)cc2Cl)Cc2nc3ccc(Cl)cc3c(O)c21 (configuration not stated)
No. of cured mice (Plasmodium berghei [9]): 4
No. of cured mice (Plasmodium berghei [10]): 5
No. of cured mice (Plasmodium berghei [11]): 5
No. of cured mice (Plasmodium berghei [12]): 5
No. of cured mice (Plasmodium berghei [13]): 5
No. of cured mice (Plasmodium berghei [14]): 5
No. of cured mice (Plasmodium berghei [15]): 5
